In ChEMBL document CHEMBL1127042, “Molecular size and flexibility as determinants of selectivity in the oxidation of N-methyl-4-phenyl-1,2,3,6-tetrahydropyridine analogs by monoamine oxidase A and B” (J Med Chem, 1993):
Where “and” joins values, the source holds several entries; their conditions need not be identical. Equal values may be shown once.

What was measured:
[1] = target: Amine oxidase [flavin-containing] A (Homo sapiens) (UniProt P21397); assay: Ratio between TN and Km against MAO A
[2] = target: T1, Amine oxidase [flavin-containing] B (Bos taurus, UniProt P56560); assay: Turnover number against MAO B (umol of substrate/min per umol of enzyme).; conditions: cattle
T1 sequence (P56560 whole entry): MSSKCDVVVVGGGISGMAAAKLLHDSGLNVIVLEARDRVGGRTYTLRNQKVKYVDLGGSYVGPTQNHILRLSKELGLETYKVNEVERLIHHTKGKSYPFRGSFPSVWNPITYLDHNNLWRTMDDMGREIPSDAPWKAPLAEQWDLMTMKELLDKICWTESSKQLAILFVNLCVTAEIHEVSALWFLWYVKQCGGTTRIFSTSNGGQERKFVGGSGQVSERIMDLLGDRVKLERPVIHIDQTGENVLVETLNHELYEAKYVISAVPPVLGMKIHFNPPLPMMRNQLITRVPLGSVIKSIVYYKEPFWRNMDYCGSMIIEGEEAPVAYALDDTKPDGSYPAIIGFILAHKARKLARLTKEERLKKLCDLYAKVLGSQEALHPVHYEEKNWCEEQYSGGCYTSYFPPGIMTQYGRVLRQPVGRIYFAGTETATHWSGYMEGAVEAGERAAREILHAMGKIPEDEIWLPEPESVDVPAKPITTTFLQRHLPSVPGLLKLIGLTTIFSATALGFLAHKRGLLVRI
Method in brief: (§1)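 Beef liver MAO B, purified. Initial oxidation rates measured polarographically at 30 °C in sodium phosphate buffer, pH 7.2, with 0.2% (w/v) Brij-35. The reaction was started by adding enzyme, dosed so rates were measurable within 60-120 s. Vmax came from double-reciprocal plots. Turnover number was Vmax per flavin content. Flavin content came from the optical density change on anaerobic reduction by benzylamine.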

[3] = target: T1, Amine oxidase [flavin-containing] B; assay: Ratio of turnover number(TN)and Km for MAO B; conditions: cattle
Method in brief: as §1

[4] = target: T2, Amine oxidase [flavin-containing] A (Homo sapiens, UniProt P21397); assay: Turnover number against MAO A (umol of substrate/min per umol of enzyme).
T2 sequence (P21397 whole entry): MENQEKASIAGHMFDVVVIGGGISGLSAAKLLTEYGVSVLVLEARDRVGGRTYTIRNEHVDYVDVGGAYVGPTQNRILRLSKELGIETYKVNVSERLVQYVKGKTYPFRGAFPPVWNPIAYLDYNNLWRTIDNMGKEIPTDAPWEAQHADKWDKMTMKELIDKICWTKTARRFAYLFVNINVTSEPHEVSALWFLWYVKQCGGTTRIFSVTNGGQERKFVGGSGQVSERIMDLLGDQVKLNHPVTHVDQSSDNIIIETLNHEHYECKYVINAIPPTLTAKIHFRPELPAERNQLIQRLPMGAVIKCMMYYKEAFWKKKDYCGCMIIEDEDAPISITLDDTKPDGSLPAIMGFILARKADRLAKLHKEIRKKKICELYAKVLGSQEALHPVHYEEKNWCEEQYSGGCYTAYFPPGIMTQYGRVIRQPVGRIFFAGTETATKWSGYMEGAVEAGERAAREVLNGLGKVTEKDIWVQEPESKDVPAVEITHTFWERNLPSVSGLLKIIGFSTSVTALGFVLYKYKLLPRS
Method in brief: (§2)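 Human liver MAO A expressed in yeast, purified. Initial oxidation rates measured polarographically (O2 uptake) at 30 °C in sodium phosphate buffer, pH 7.2, with 0.2% (w/v) Brij-35. Enzyme was added last to start the reaction, and its amount was set so rates were read within 60-120 s. Vmax came from double-reciprocal plots. TN was Vmax divided by flavin content. Flavin content was found from the optical density change on anaerobic reduction by kynuramine.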

[5] = target: T3, MAO A (amine oxidase [flavin-containing] A) (Homo sapiens, UniProt P21397); assay: Michaelis-Menten constant against MAO A.
T3 sequence (P21397 whole entry): T2 sequence (P21397 whole entry)
Method in brief: as §2

[6] = target: T1, Amine oxidase [flavin-containing] B; assay: Ratio between TN and Km against MAO B; conditions: cattle
Method in brief: as §1

Structure (SMILES) | Ratio [1] | TN [2] [min⁻¹] | Ratio [3] | TN [4] [min⁻¹] | Km [5] [µM] | Ratio [6]
CN1CC=C(CCc2cccs2)CC1 | 389 | 51.9 | 1059 | 42 | – | –
CN1CC=C(Cc2ccc3ccccc3c2)CC1 | 3344 | 274 | 326 | 121 | – | –
CN1CC=C(Cc2cccc3ccccc23)CC1 | 2592 | 89 | 105 | 443 | – | –
CN1CC=C(Cc2cccs2)CC1 | 175 | 337 | 3270 | 8.4 | – | –
CN1CC=C(CCc2ccsc2)CC1 | 228 | 50.7 | 890 | 29.7 | – | –
CN1CC=C(CCc2ccc3ccccc3c2)CC1 | 2225 | 79 | 76 | 95.9 | – | –
CN1CC=C(CCc2ccccc2)CC1 | 1120 | 61 | 1130 | 137 | – | –
CN1CC=C(CCc2cccc3ccccc23)CC1 | 3187 | 80 | 62 | 244 | – | –
CN1CC=C(c2cccs2)CC1 | 28 | 12 | 71 | 5.21 | – | –
CN1CC=C(c2ccc3ccccc3c2)CC1 | 2216 | 73.5 | 101 | 10.2 | – | –
CN1CC=C(c2ccccc2)CC1 | 143 | 204 | 523 | 20 | 140 | –
CN1CC=C(c2cccc3ccccc23)CC1 | 1893 | 55 | 500 | 140 | – | –
CN1CC=C(Cc2ccsc2)CC1 | 98 | 153 | 785 | 13.3 | – | –
CN1CC=C(c2ccsc2)CC1 | 80 and 160 | 4.17 | – | 8.14 | – | –
CN1CC=C(Cc2ccccc2)CC1 | 139 | 193 | 1250 | 9.2 | – | –
NCc1ccccc1 [BENZYLAMINE] | 13 | 283 | 963 | 10 | – | –
NCCC(=O)c1ccccc1N [KYNURAMINE] | 860 | 165 | – | 146 | – | 1964
